Active and inactive are the calls of the source. The rule behind the calls is not given here.
Key:
[1] = Antioxidant activity assessed as reduction of TPTZ-Fe3+ to TPTZ-Fe2+ at 0.15 to 1.5 mM after 5 mins by FRAP assay; assay type: functional
[2] = biological target: Amyloid-beta precursor protein (Homo sapiens) (UniProt P05067); assay: Neuroprotective activity against amyloid beta (25 to 35)-induced cell death in human SH-SY5Y cells assessed as cell viability at 0.08 uM after 24 hrs by MTT assay relative to control; assay type: functional, cell-based
Sequence of Amyloid-beta precursor protein (Homo sapiens) (P05067 whole entry): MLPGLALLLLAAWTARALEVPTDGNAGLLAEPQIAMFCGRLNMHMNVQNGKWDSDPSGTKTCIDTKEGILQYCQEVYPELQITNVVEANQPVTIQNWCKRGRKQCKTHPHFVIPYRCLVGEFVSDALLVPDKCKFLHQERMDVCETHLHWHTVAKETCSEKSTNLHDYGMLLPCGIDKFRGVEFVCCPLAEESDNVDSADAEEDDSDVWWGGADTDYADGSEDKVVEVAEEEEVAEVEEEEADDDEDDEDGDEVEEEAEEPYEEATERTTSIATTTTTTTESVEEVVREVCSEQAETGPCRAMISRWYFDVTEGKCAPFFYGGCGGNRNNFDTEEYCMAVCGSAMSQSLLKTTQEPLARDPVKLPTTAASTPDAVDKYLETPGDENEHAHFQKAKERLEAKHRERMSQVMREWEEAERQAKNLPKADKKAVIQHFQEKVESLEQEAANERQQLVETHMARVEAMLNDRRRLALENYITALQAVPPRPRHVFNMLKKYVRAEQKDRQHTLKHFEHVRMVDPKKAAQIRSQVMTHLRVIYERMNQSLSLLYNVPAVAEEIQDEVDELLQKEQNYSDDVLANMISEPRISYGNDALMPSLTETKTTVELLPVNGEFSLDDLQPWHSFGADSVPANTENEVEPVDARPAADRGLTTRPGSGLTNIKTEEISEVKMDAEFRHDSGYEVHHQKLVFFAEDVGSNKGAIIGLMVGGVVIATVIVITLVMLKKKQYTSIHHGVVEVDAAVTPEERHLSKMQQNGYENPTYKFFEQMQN

[3] = biological target: Amyloid-beta precursor protein (Homo sapiens) (UniProt P05067); assay: Neuroprotective activity against amyloid beta (25 to 35)-induced cell death in human SH-SY5Y cells assessed as cell viability at 0.4 uM after 24 hrs by MTT assay relative to control; assay type: functional, cell-based
[4] = biological target: Amyloid-beta precursor protein (Homo sapiens) (UniProt P05067); assay: Neuroprotective activity against amyloid beta (25 to 35)-induced cell death in human SH-SY5Y cells assessed as cell viability at 2 uM after 24 hrs by MTT assay relative to control; assay type: functional, cell-based
[5] = biological target: Amyloid-beta precursor protein (Homo sapiens) (UniProt P05067); assay: Neuroprotective activity against amyloid beta (25 to 35)-induced cell death in human SH-SY5Y cells assessed as cell viability at 10 uM after 24 hrs by MTT assay relative to control; assay type: functional, cell-based
[6] = system: Radical scavenging activity; assay: Antioxidant activity assessed as 150 uM DPPH free radical scavenging activity under dark condition after 30 mins by microplate reader analysis; assay type: functional
How it was run: (§1)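 Compounds at final 6.25, 12.5, 25, 50, 75 and 100 μM mixed with DPPH (final 150 or 300 μM) in EtOH containing 5% DMSO; EtOH/5% DMSO control. A517 read at steady state after 30 min at room temperature in the dark. Triplicate tests averaged.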

[7] = system: Radical scavenging activity; assay: Antioxidant activity assessed as 300 uM DPPH free radical scavenging activity under dark condition after 30 mins by microplate reader analysis; assay type: functional; how it was run: as §1
[8] = Antioxidant activity assessed as reduction of TPTZ-Fe3+ to TPTZ-Fe2+ after 5 mins by FRAP assay; assay type: functional
How it was run: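 Working reagent prepared fresh from TPTZ solution, TPTZ diluent and detective buffer (1:10:1 v/v), prewarmed to 37 °C. Samples at 0.15–1.5 mM (5 μL) mixed with 180 μL reagent and held 5 min at 37 °C, then A593 read. Activity expressed as FeSO4 equivalents from a FeSO4 standard curve (0.15–5.00 mM).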

In the case of COc1ccc([C@H]2O[C@H](c3ccc4c(c3)OCO4)[C@@H](C)[C@H]2C)cc1OC, the Activity [1] is reported as “inactive”, the Activity [2] is reported as 58.2% and the Activity [3] is reported as 58.1%. It also gave an Activity [4] of 58.6% and an Activity [5] of 60.4%.
With VITAMIN E the IC50 [6] was 26.9 µM and the IC50 [7] was 62.1 µM.
For COc1cc([C@@H]2c3cc(OC)c(O)cc3C=C(C)[C@H]2C)ccc1O, the IC50 [6] was 37.5 µM, the IC50 [7] was 83.4 µM and the Activity [8] was “Dose-dependent effect”. The Activity [2] was 58.6%, the Activity [3] was 60.7% and the Activity [4] was 62.1%. For the same molecule, the Activity [5] was 65.2%.
For OC[C@H](Cc1ccc2c(c1)OCO2)[C@H](CO[C@@H]1O[C@H](CO)[C@@H](O)[C@H](O)[C@H]1O)Cc1ccc2c(c1)OCO2, the Activity [1] was “inactive”, the Activity [2] was 65% and the Activity [3] was 64%. The Activity [4] was 63.1% and the Activity [5] was 65.2%.
For OC[C@H](Cc1ccc2c(c1)OCO2)[C@H](CO[C@@H]1O[C@H](CO[C@@H]2O[C@@H](CO)[C@H](O)[C@H]2O)[C@@H](O)[C@H](O)[C@H]1O)Cc1ccc2c(c1)OCO2, the Activity [1] was “inactive”, the Activity [2] was 58% and the Activity [3] was 59.2%. For the same molecule, the Activity [4] was 62% and the Activity [5] was 58.3%.
With COc1ccc(C[C@@H](C)[C@@H](C)Cc2ccc3c(c2)OCO3)cc1OC the Activity [1] was “inactive”, the Activity [2] was 58.1% and the Activity [3] was 62.2%. For the same molecule, the Activity [4] was 61.1% and the Activity [5] was 61.9%.
In the case of COc1cc([C@H]2c3cc4c(cc3C[C@@H](C)[C@@H]2C)OCO4)ccc1O, the IC50 [6] is reported as 181 µM, the IC50 [7] is reported as 360 µM and the Activity [8] is reported as “Dose-dependent effect”. It also gave an Activity [2] of 57.7%, an Activity [3] of 59.9% and an Activity [4] of 60.5%. The Activity [5] was 60.5%.
O=C1O[C@H]([C@@H](O)CO)C(O)=C1O [ASCORBIC ACID] showed an IC50 [6] of 24.7 µM, an IC50 [7] of 59.3 µM and an Activity [2] of 54.1%. It also gave an Activity [3] of 55.6%, an Activity [4] of 58.5% and an Activity [5] of 58%.
For Cc1c(C)c2c(c(C)c1O)CCC(C)(C(=O)O)O2 (stereo unspecified), the Activity [1] was “Active”.
In the case of COc1ccc(C(=O)O[C@@H](c2ccc3c(c2)OCO3)[C@H](C)C(C)=O)cc1OC, the Activity [1] is reported as “inactive”, the Activity [2] is reported as 58.3% and the Activity [3] is reported as 65.4%. For the same molecule, the Activity [4] was 68.9% and the Activity [5] was 66.8%.
In the case of COc1ccc([C@H](OC(=O)c2ccc3c(c2)OCO3)[C@H](C)C(C)=O)cc1OC, the Activity [1] is reported as “inactive”.
With COc1cc(C[C@@H](C)[C@@H](C)Cc2ccc(O)c(OC)c2)ccc1O [MESODIHYDROGUAIARETIC ACID] the IC50 [6] was 15.7 µM, the IC50 [7] was 34.6 µM and the Activity [8] was “Dose-dependent effect”. It also gave an Activity [2] of 62.2%, an Activity [3] of 63.8% and an Activity [4] of 69.2%. For the same molecule, the Activity [5] was 68.3%.
In the case of COc1ccc([C@H]2c3cc4c(cc3C[C@@H](C)[C@@H]2C)OCO4)cc1OC, the Activity [1] is reported as “inactive”, the Activity [2] is reported as 57.4% and the Activity [3] is reported as 58.2%. The Activity [4] was 59.8% and the Activity [5] was 58.7%.
In the case of COc1cc([C@H]2O[C@H](c3ccc4c(c3)OCO4)[C@@H](C)[C@H]2C)ccc1O, the IC50 [6] is reported as 23.3 µM, the IC50 [7] is reported as 44.5 µM and the Activity [8] is reported as “Dose-dependent effect”.
In the case of COc1cc(C[C@H](C)[C@H](C)Cc2ccc3c(c2)OCO3)ccc1O [AUSTROBAILIGNAN 6], the IC50 [6] is reported as 33.2 µM, the IC50 [7] is reported as 75.1 µM and the Activity [8] is reported as “Dose-dependent effect”. It also gave an Activity [2] of 57%, an Activity [3] of 61.5% and an Activity [4] of 61.8%. For the same molecule, the Activity [5] was 64.4%.

— ChEMBL document CHEMBL3286204, “Lignans from the fruit of Schisandra glaucescens with antioxidant and neuroprotective properties” (J Nat Prod, 2014)
